Data set [1] can be described thus: Lipophilicity, log D of the compound at pH 7.4 by LC-MS based shake flask method. The class given is physicochemical. Particulars: buffer. A digest of the protocol: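 LogD at pH 7.4 measured by a high-throughput microscale shake-flask method with LC-MS/MS quantitation.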
Data set [2] in a line: Oral bioavailability in Beagle dog at 5 mg/kg via gavage administered as single dose. Particulars: in vivo. The class given is ADME, organism-based, Canis lupus familiaris.
Data set [3] can be described thus: Volume of distribution in cynomolgus monkey. The class given is ADME, organism-based, Macaca fascicularis. Conditions: in vivo.
The nature of data set [4]: Oral bioavailability in cynomolgus monkey at 5 mg/kg via gavage administered as single dose. The data set is classed as ADME, organism-based, Macaca fascicularis. Conditions: in vivo.
Data set [5] in a line: Volume of distribution in Beagle dog. The class given is ADME, organism-based, Canis lupus familiaris. Particulars: in vivo.
Data set [6] is described as follows: Oral bioavailability in Sprague-Dawley rat at 5 mg/kg via gavage administered as single dose. The data set is classed as ADME, organism-based. Conditions: in vivo.
Data set [7] in a line: Oral bioavailability in CD-1 mouse at 5 mg/kg via gavage administered as single dose. The class given is ADME, organism-based. Particulars: in vivo.
Data set [8] is described as follows: Volume of distribution in CD-1 mouse. The class given is ADME, organism-based. Conditions: in vivo.
Data set [9] is described as follows: Apparent permeability from basolateral to apical side in MDCK cells. The data set is classed as ADME, cell-based, Canis lupus familiaris. Particulars: dog.
A short description of data set [10]: Volume of distribution in Sprague-Dawley rat. Conditions: in vivo. The data set is classed as ADME, organism-based.
A short description of data set [11]: Apparent permeability from apical to basolateral side in MDCK cells. The class given is ADME, cell-based, Canis lupus familiaris. Particulars: dog.
The nature of data set [12]: Kinetic solubility of the compound. The class given is physicochemical. Particulars: read-out: Kinetic_solubility.

In brackets after ≈: the same amount, converted by molar mass. Where only a bound is given, the exact number is not on record here.

`CN1CC[C@@](O)(C#Cc2ccnc(-n3ccc(C(N)=O)n3)c2)C1=O`: the logD (usually lipophilicity at a set pH, counting ionised and neutral species) in data set [1] is 0.61.

With `CN1CC[C@@](O)(C#Cc2ccnc(-n3nc(C(N)=O)cc3N)c2)C1=O`, the logD in [1] turned out to be 2. The compound `COc1cnc2c(c1)c(C(N)=O)nn2-c1cccc(C#C[C@]2(O)CCN(C)C2=O)c1` yielded a logD in data set [1] of 1.9.

In data set [1], `CN1CC[C@@](O)(C#Cc2cccc(-c3nc(C(N)=O)c4ccccn34)c2)C1=O` returned a logD of 1.3. In the case of `COc1ccc2c(-c3cccc(C#C[C@]4(O)CCN(C)C4=O)c3)nc(C(N)=O)n2c1`, the logD in data set [1] was 2.4. Consider `CN1CC[C@@](O)(C#Cc2cccc(-n3cc(C(N)=O)c4cccnc43)c2)C1=O`, for which the logD in data set [1] came to 2.4. `CN1CC[C@@](O)(C#Cc2cccc(-n3nc(C(N)=O)c4cc(F)ccc43)c2)C1=O` yielded a logD in [1] of 2.6. In data set [1], `CN1CC[C@@](O)(C#Cc2cccc(-n3nc(C(N)=O)c4cccnc43)c2)C1=O` gave a logD of 1.6. On to `CCOc1ccn2c(-c3cccc(C#C[C@]4(O)CCN(C)C4=O)c3)nc(C(N)=O)c2c1`, for which the logD in [1] was determined as 1.9. Same read-out and setting: the figure for `CN1CC[C@@](O)(C#Cc2cccc(-c3ccnc(C(N)=O)n3)c2)C1=O` is 1.6. Take `CN1CC[C@@](O)(C#Cc2ccnc(-n3nc(C(N)=O)c4ccccc43)c2)C1=O`: in data set [1], the logD was found to be 1.9.

As for `CN1CC[C@@](O)(C#Cc2cccc(-c3cccc(C(N)=O)n3)c2)C1=O`, the logD in data set [1] was 1.6.

Compound `COc1cc(C(N)=O)nc(-c2cccc(C#C[C@]3(O)CCN(C)C3=O)c2)c1` displayed a logD in data set [1] of 1.9. Besides, the bioavailability (commonly dose-corrected exposure relative to a reference, in per cent) in data set [2] is 56%; in data set [4] it was greater than 100%; in data set [6] it was 97%; in [7] it was 54%. Also, the Vd – broadly, a proportionality between amount in the body and measured concentration, not a real space – in data set [3] came to 1.39 L/kg; in [5], 0.778 L/kg; in data set [8] it was 1.58 L/kg; in data set [10] it was 1.35 L/kg. Besides, the Papp B→A (commonly the apparent permeability from the basolateral to the apical side of a cell layer) in [9] was 10.2 ×10⁻⁶ cm/s. In addition, the Papp A→B (as a rule, the apparent permeability from the apical to the basolateral side of a cell layer) in data set [11] turned out to be 7.3 ×10⁻⁶ cm/s. Further, the solubility kinetic in [12] was 139 µM (≈ 50.8 µg/mL). As to `CN1CC[C@@](O)(C#Cc2cccc(-n3nc(C(N)=O)c4ccccc43)c2)C1=O`, in data set [1], the logD is 2.1. Same read-out and setting: with `CN1CC[C@@](O)(C#Cc2cccc(-c3cccc(C(N)=O)c3)c2)C1=O` the figure was 1.6; with `COc1cc(C(N)=O)nc(-c2cccc(C#C[C@]3(O)CCN(C)C3=O)c2)n1`, 1.8.

The compound `CN1CC[C@@](O)(C#Cc2cccc(-c3cc4ccccc4c(C(N)=O)n3)c2)C1=O` showed a logD in data set [1] of 2.5.

In turn, `CN1CC[C@@](O)(C#Cc2ccnc(-n3nc(C(N)=O)cc3C3CC3)c2)C1=O` showed a log distribution coefficient (logD) in [1] of 2. Still for that read-out and setting: with `CN1CC[C@@](O)(C#Cc2ccnc(-n3nc(C(N)=O)c4c3CCCC4)c2)C1=O` the figure was 1.9. The compound `CN1CC[C@@](O)(C#Cc2cccc(-c3ccc(N)c(C(N)=O)n3)c2)C1=O` had a logD in data set [1] of 1.7. Same read-out and setting: the figure for `CN1CC[C@@](O)(C#Cc2cccc(-c3nc(C(N)=O)n4ccccc34)c2)C1=O` is 2.2. The same measure, in the same setting: the figure for `CN1CC[C@@](O)(C#Cc2cccc(-c3cncc(C(N)=O)n3)c2)C1=O` is 1.

The record behind these values is ChEMBL document CHEMBL4190405, “Scaffold-Hopping Approach To Discover Potent, Selective, and Efficacious Inhibitors of NF-κB Inducing Kinase” (J Med Chem, 2018).
